Source: ChEMBL document CHEMBL1155262, “A new class of anticonvulsants possessing 6 Hz activity: 3,4-dialkyloxy thiophene bishydrazones” (Eur J Med Chem, 2009)
Active and inactive are the calls of the source. The calls are words filed in the database; no cut-off is given here.

How the values were obtained:
[1] = test system: Mus musculus; experiment: Anticonvulsant activity in mouse CF1 albino assessed as inhibition of subcutaneous metrazole-induced seizure at 300 mg/kg, ip after 0.5 hrs; assay type: functional, organism-based; set-up: dose 300 mg/kg
[2] = test system: Mus musculus; experiment: Anticonvulsant activity in mouse CF1 albino assessed as inhibition of maximal electric shock-induced seizure at 300 mg/kg, ip after 0.5 hrs; assay type: functional, organism-based; set-up: dose 300 mg/kg
In short: (§1)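 Male CF-1 albino mice (18–25 g); compound suspended in 0.5% methyl cellulose/water or PEG 200, given i.p. at 30, 100 and 300 mg/kg (0.01 mL/g). Tested 0.5 or 4 h after dosing. Protection = abolition of hind limb tonic extensor component of MES seizure.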

[3] = test system: Mus musculus; experiment: Anticonvulsant activity in mouse CF1 albino assessed as inhibition of maximal electric shock-induced seizure at 300 mg/kg, ip after 4 hrs; assay type: functional, organism-based; set-up: dose 300 mg/kg; in short: as §1
[4] = test system: Mus musculus; experiment: Anticonvulsant activity in mouse CF1 albino assessed as inhibition of subcutaneous metrazole-induced seizure at 300 mg/kg, ip after 4 hrs; assay type: functional, organism-based; set-up: dose 300 mg/kg
[5] = test system: Mus musculus; experiment: Neurotoxicity against ip dosed mouse CF1 albino assessed as minimal motor impairment after 0.5 hrs by rotord test; assay type: toxicity, organism-based; conditions: in vivo
In short: (§2)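 Rotorod minimal motor impairment in male CF-1 albino mice (18–25 g) after i.p. dosing at 30, 100 or 300 mg/kg in 0.5% methyl cellulose/water or PEG 200. Mice placed on a rod rotating at 6 rpm at 0.5 or 4 h. Value is minimum dose causing impairment in at least one mouse.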

[6] = test system: Mus musculus; experiment: Neurotoxicity against mouse CF1 albino assessed as minimal motor impairment at 300 mg/kg, ip after 4 hrs by rotord test; assay type: toxicity, organism-based; set-up: dose 300 mg/kg, route intraperitoneal; conditions: in vivo; in short: as §2
[7] = test system: Mus musculus; experiment: Anticonvulsant activity in ip dosed mouse CF1 albino assessed as inhibition of subcutaneous metrazole-induced seizure after 0.5 hrs; assay type: functional
[8] = test system: Mus musculus; experiment: Neurotoxicity against mouse CF1 albino assessed as minimal motor impairment at 300 mg/kg, ip after 0.5 hrs by rotord test; assay type: toxicity, organism-based; set-up: dose 300 mg/kg, route intraperitoneal; conditions: in vivo; in short: as §2
[9] = test system: Mus musculus; experiment: Anticonvulsant activity in mouse CF1 albino assessed as inhibition of minimal electric shock-induced seizure at 100 mg/kg, ip after 0.25 hrs; assay type: functional, organism-based; set-up: dose 100 mg/kg
In short: (§3)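 6 Hz psychomotor seizure model in male CF-1 albino mice dosed i.p. Four mice per time point (0.25, 0.5, 1, 2, 4 h) received corneal-electrode current of 32 mA for 3 s. Untreated mice show a minimal clonic phase followed by stereotyped automatistic behaviour. Results given as number protected out of 4.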

[10] = test system: Mus musculus; experiment: Anticonvulsant activity in mouse CF1 albino assessed as inhibition of minimal electric shock-induced seizure at 100 mg/kg, ip after 2 hrs; assay type: functional, organism-based; set-up: dose 100 mg/kg; in short: as §3
[11] = test system: Mus musculus; experiment: Anticonvulsant activity in mouse CF1 albino assessed as inhibition of minimal electric shock-induced seizure at 100 mg/kg, ip after 4 hrs; assay type: functional, organism-based; set-up: dose 100 mg/kg; in short: as §3
[12] = test system: Mus musculus; experiment: Anticonvulsant activity in mouse CF1 albino assessed as inhibition of minimal electric shock-induced seizure at 50 mg/kg, ip after 2 hrs; assay type: functional, organism-based; set-up: dose 50 mg/kg; in short: as §3
[13] = test system: Mus musculus; experiment: Anticonvulsant activity in mouse CF1 albino assessed as inhibition of minimal electric shock-induced seizure at 50 mg/kg, ip after 0.25 hrs; assay type: functional, organism-based; set-up: dose 50 mg/kg; in short: as §3
[14] = test system: Mus musculus; experiment: Anticonvulsant activity in mouse CF1 albino assessed as inhibition of minimal electric shock-induced seizure at 50 mg/kg, ip after 0.5 hrs; assay type: functional, organism-based; set-up: dose 50 mg/kg; in short: as §3
[15] = test system: Mus musculus; experiment: Anticonvulsant activity in mouse CF1 albino assessed as inhibition of minimal electric shock-induced seizure at 50 mg/kg, ip after 1 hr; assay type: functional, organism-based; set-up: dose 50 mg/kg; in short: as §3
[16] = test system: Mus musculus; experiment: Anticonvulsant activity in mouse CF1 albino assessed as inhibition of minimal electric shock-induced seizure at 50 mg/kg, ip after 4 hrs; assay type: functional, organism-based; set-up: dose 50 mg/kg; in short: as §3
[17] = test system: Mus musculus; experiment: Anticonvulsant activity in mouse CF1 albino assessed as inhibition of minimal electric shock-induced seizure at 100 mg/kg, ip after 0.5 hrs; assay type: functional, organism-based; set-up: dose 100 mg/kg; in short: as §3
[18] = test system: Mus musculus; experiment: Anticonvulsant activity in mouse CF1 albino assessed as inhibition of minimal electric shock-induced seizure at 30 mg/kg, ip after 1 hr; assay type: functional, organism-based; set-up: dose 30 mg/kg; in short: as §3
[19] = test system: Mus musculus; experiment: Anticonvulsant activity in mouse CF1 albino assessed as inhibition of minimal electric shock-induced seizure at 30 mg/kg, ip after 0.25 hrs; assay type: functional, organism-based; set-up: dose 30 mg/kg; in short: as §3
[20] = test system: Mus musculus; experiment: Anticonvulsant activity in mouse CF1 albino assessed as inhibition of minimal electric shock-induced seizure at 30 mg/kg, ip after 2 hrs; assay type: functional, organism-based; set-up: dose 30 mg/kg; in short: as §3
[21] = test system: Mus musculus; experiment: Anticonvulsant activity in mouse CF1 albino assessed as inhibition of minimal electric shock-induced seizure at 30 mg/kg, ip after 4 hrs; assay type: functional, organism-based; set-up: dose 30 mg/kg; in short: as §3
[22] = test system: Mus musculus; experiment: Anticonvulsant activity in mouse CF1 albino assessed as inhibition of minimal electric shock-induced seizure at 30 mg/kg, ip after 0.5 hrs; assay type: functional, organism-based; set-up: dose 30 mg/kg; in short: as §3
[23] = test system: Mus musculus; experiment: Anticonvulsant activity in mouse CF1 albino assessed as inhibition of minimal electric shock-induced seizure at 100 mg/kg, ip after 1 hr; assay type: functional, organism-based; set-up: dose 100 mg/kg; in short: as §3
[24] = test system: Mus musculus; experiment: Anticonvulsant activity in ip dosed mouse CF1 albino assessed as inhibition of maximal electric shock-induced seizure after 0.5 hrs; assay type: functional; in short: as §1
[25] = test system: Mus musculus; experiment: Anticonvulsant activity in ip dosed mouse CF1 albino assessed as inhibition of subcutaneous metrazole-induced seizure after 4 hrs; assay type: functional
[26] = test system: Mus musculus; experiment: Neurotoxicity against ip dosed mouse CF1 albino assessed as minimal motor impairment after 4 hrs by rotord test; assay type: toxicity, organism-based; conditions: in vivo; in short: as §2

SMILES | Activity [1] | Activity [2] | Activity [3] | Activity [4] | Activity [5] [mg/kg] | Activity [6] | also measured
CCCOc1c(C(=O)N/N=C/c2ccc(C(=O)O)cc2)sc(C(=O)N/N=C/c2ccc(C(=O)O)cc2)c1OCCC | inactive | inactive | inactive | inactive | 100 | Not Active | 
O=C(N/N=C/c1ccc2c(c1)Cc1ccccc1-2)c1sc(C(=O)N/N=C/c2ccc3c(c2)Cc2ccccc2-3)c2c1OCCO2 |  | inactive | inactive | inactive |  | Not Active | Activity [7]: 300 mg/kg; Activity [8]: Not Active
CCCOc1c(C(=O)N/N=C(/C)c2ccsc2Br)sc(C(=O)N/N=C(/C)c2ccsc2Br)c1OCCC |  |  |  |  |  |  | Activity [9]: inactive; Activity [10]: inactive; Activity [11]: inactive
CCCCCCCOc1c(C(=O)N/N=C/c2ccccc2)sc(C(=O)N/N=C/c2ccccc2)c1OCCCCCCC |  | inactive | inactive | inactive |  | Not Active | Activity [12]: inactive; Activity [7]: 300 mg/kg; Activity [13]: inactive; Activity [14]: inactive; Activity [15]: inactive; Activity [8]: Not Active; Activity [11]: inactive; Activity [16]: inactive
CCCCCCCOc1c(C(=O)N/N=C/c2cc(OC)c(OC)c(OC)c2)sc(C(=O)N/N=C/c2cc(OC)c(OC)c(OC)c2)c1OCCCCCCC |  |  |  |  |  |  | Activity [9]: inactive
CCCOc1c(C(=O)N/N=C(/C)c2ccc(Br)s2)sc(C(=O)N/N=C(/C)c2ccc(Br)s2)c1OCCC |  |  |  |  |  |  | Activity [17]: inactive
CCCCCCCOc1c(C(=O)N/N=C(\C)c2cccs2)sc(C(=O)N/N=C(\C)c2cccs2)c1OCCCCCCC |  |  |  |  |  |  | Activity [18]: inactive; Activity [19]: inactive; Activity [20]: inactive; Activity [21]: inactive; Activity [22]: inactive; Activity [23]: inactive
COc1cc(/C=N/NC(=O)c2sc(C(=O)N/N=C/c3cc(OC)c(OC)c(OC)c3)c3c2OCCO3)cc(OC)c1OC | inactive | inactive | inactive | inactive | 300 | Not Active | 
O=C(N/N=C/c1ccccc1)c1sc(C(=O)N/N=C/c2ccccc2)c(OCc2ccccc2)c1OCc1ccccc1 | inactive |  | inactive |  |  | Not Active | Activity [18]: inactive; Activity [19]: inactive; Activity [20]: inactive; Activity [24]: 300 mg/kg; Activity [25]: 300 mg/kg; Activity [8]: Not Active; Activity [22]: inactive
CCCOc1c(C(=O)N/N=C/c2ccccc2OC)sc(C(=O)N/N=C/c2ccccc2OC)c1OCCC | inactive | inactive | inactive | inactive | 100 | Not Active | 
O=C(N/N=C/c1ccc([N+](=O)[O-])cc1)c1sc(C(=O)N/N=C/c2ccc([N+](=O)[O-])cc2)c(OCc2ccccc2)c1OCc1ccccc1 | inactive | inactive | inactive | inactive | 100 | Not Active | 
CCCOc1c(C(=O)N/N=C/c2ccc(N(C)C)cc2)sc(C(=O)N/N=C/c2ccc(N(C)C)cc2)c1OCCC | inactive | inactive | inactive | inactive | 100 |  | Activity [26]: 300 mg/kg
